Our source for the Activity values is ChEMBL document CHEMBL1151227, “Hyperjovinols A and B: Two new phloroglucinol derivatives from Hypericum jovis with antioxidant activity in cell cultures” (J Nat Prod, 2004).

Series [1] deals with Fibroblast. Description: Inhibition of endogenous ROS production in human skin fibroblast assessed as DCF-fluorescence at 100 uM after 4 hrs by DCFH-DA assay relative to control. Also on record: scale not given: the % may be the effect or the level left.
Series [2] relates to Fibroblast. Description: Inhibition of endogenous ROS production in human skin fibroblast assessed as DCF-fluorescence at 10 uM after 4 hrs by DCFH-DA assay relative to control. Also on record: scale not given: the % may be the effect or the level left.
Series [3] can be described thus: Cytotoxicity against human skin fibroblasts assessed as cell viability by trypan blue exclusion assay relative to control. The following applies: fibroblast. The series is classed as cell-based. The method, boiled down:
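Normal human skin fibroblasts (lab-derived) grown in MEM with 10% FBS to confluency, then exposed to compounds (diluted from DMSO into medium) for 4 h. Viability was judged against untreated cells by Trypan Blue exclusion, with microscopic inspection for cytotoxicity.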

As for `CC(C)=CCCC1(C)CCc2c(cc(O)c(C(=O)C(C)C)c2O)O1` (stereo not given), the Activity in the series with Fibroblast [1] is listed as 62.4%; with Fibroblast [2], 94.1%; in series [3] it was “Non-toxic”.

Consider `CC(C)=CCCC(C)(O)CCc1c(O)cc(O)c(C(=O)C(C)C)c1O` (stereo not given) [HYPERJOVINOL A], for which the Activity in the series with Fibroblast [1] is on record as 49.2%; in the series on Fibroblast [2], 76.1%; in series [3], “Non-toxic”.

For `Cc1c(C)c2c(c(C)c1O)CCC(C)(C(=O)O)O2` (stereo not given) [TROLOX], the values for the Activity in the series on Fibroblast [1] and in the series with Fibroblast [2] were 55.2% and 81.4%, respectively.

With `CC(C)C(=O)c1c(O)cc2c(c1O)C[C@@H]1C(C)(C)CCC[C@@]1(C)O2` [HYPERJOVINOL B], the figures for the Activity (with Fibroblast [1]; with Fibroblast [2]; in series [3]) were 57.1%, 89.7% and “Non-toxic”, respectively.

Consider `CC(C)=CCC/C(C)=C/Cc1c(O)cc(O)c(C(=O)C(C)C)c1O`, for which the Activity in the series on Fibroblast [1] is given as 50.8%; with Fibroblast [2] it was 79.4%; in series [3], “Non-toxic”.

Consider `CC(C)=CCC/C(C)=C/COc1cc(O)c(C(=O)C(C)C)c(O)c1`, for which the figures for the Activity (in the series with Fibroblast [1]; in the series on Fibroblast [2]; in series [3]) were 61.5%, 92.2% and “Non-toxic”, respectively.

Regarding `CC(C)=CCCC1(C)CCc2c(O)cc(O)c(C(=O)C(C)C)c2O1` (stereo not given), the Activity is reported as 73% with Fibroblast [1], 81.5% with Fibroblast [2] and “Non-toxic” in series [3].
